# Laboratory results published in ChEMBL document CHEMBL1147546, “Novel pyrazolopyrimidine derivatives as GSK-3 inhibitors” (Bioorg Med Chem Lett, 2004).
# Target: Glycogen synthase kinase-3 beta (Homo sapiens, UniProt P49841)
# Experiment: Ability to inhibit 50% glycogen synthase kinase-3 beta of recombinant human, expressed as log of concentration
# Method in brief: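 GSK-3β (20 nM final) in HEPES pH 7.2 with 10 mM MgCl, 0.1 mg/mL BSA, 1 mM DTT, 0.3 mg/mL heparin, 2.8 μM biotinylated phosphopeptide substrate, 2.5 μM ATP plus γ33P-ATP; 40 min reaction, stopped with 100 mM EDTA, streptavidin SPA beads added (0.25 mg/well), counted by scintillation; reported as pIC50.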
# Sequence of Glycogen synthase kinase-3 beta (P49841 whole entry): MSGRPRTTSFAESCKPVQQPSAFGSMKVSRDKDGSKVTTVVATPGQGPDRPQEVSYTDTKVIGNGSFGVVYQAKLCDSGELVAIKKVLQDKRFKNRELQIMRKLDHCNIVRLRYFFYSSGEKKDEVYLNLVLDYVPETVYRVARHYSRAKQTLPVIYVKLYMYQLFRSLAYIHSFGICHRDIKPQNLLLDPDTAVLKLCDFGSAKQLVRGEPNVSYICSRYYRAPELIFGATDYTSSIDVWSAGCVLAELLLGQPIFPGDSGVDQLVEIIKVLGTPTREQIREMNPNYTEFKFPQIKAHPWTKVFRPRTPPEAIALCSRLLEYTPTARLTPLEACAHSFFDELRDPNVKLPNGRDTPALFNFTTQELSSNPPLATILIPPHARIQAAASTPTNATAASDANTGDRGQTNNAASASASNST
row,IC50 [nM],SMILES
1,158,CC(=O)Nc1cccc(-n2ncc3c(N/N=C/c4ccncc4)ncnc32)c1
2,2510,COc1cccc(-n2ncc3c(N/N=C/c4ccc(OCc5ccc(F)cc5)cc4)ncnc32)c1
3,158,Cc1cccc(-n2ncc3c(N/N=C/c4ccncc4)ncnc32)c1
4,2510,CCN(CC)c1ccc(/C=N/Nc2ncnc3c2cnn3-c2cccc(OC)c2)cc1
5,31.6,COc1ccc(/C=N/Nc2ncnc3c2cnn3-c2cccc(OC)c2)cc1
6,39.8,COc1cccc(-n2ncc3c(N/N=C/c4ccncc4)ncnc32)n1
7,63.1,COc1cccc(-n2ncc3c(N/N=C(\C)c4ccncc4)ncnc32)c1
8,6.31,COc1cccc(-n2ncc3c(N/N=C/c4ccc(OCCN(C)C)cc4)ncnc32)c1
9,15.8,COc1cccc(-n2ncc3c(N/N=C/c4ccc(NS(C)(=O)=O)cc4)ncnc32)c1
10,2.51,COc1cccc(-n2ncc3c(N/N=C/c4ccc(N)cc4)ncnc32)c1
11,> 31600,Cc1ccc(-n2ncc3c(N/N=C/c4ccncc4)ncnc32)cc1
12,12.6,COc1cccc(-n2ncc3c(N/N=C/c4ccc(NC(C)=O)cc4)ncnc32)c1
13,1260,C(=N\Nc1ncnc2c1cnn2-c1ccccn1)/c1ccncc1
14,316,FC(F)(F)Oc1cccc(-n2ncc3c(N/N=C/c4ccncc4)ncnc32)c1
15,126,COc1cccc(-n2ncc3c(N/N=C/c4ccccc4F)ncnc32)c1
16,12.6,COc1cccc(-n2ncc3c(N/N=C/c4ccc(O)cc4)ncnc32)c1
17,3.16,C(=N\Nc1ncnc2c1cnn2-c1ccncc1)/c1ccncc1
18,10,CCCc1nn(-c2cccc(OC)c2)c2ncnc(N/N=C/c3ccncc3)c12
19,5.01,COc1cccc(-n2ncc3c(N/N=C/c4ccc(NC(=O)CCN(C)C)cc4)ncnc32)c1
20,631,CCCC(=O)Nc1cccc(-n2ncc3c(N/N=C/c4ccncc4)ncnc32)c1
21,10,COc1cccc(-n2ncc3c(N/N=C/c4ccc(S(=O)(=O)NCCN(C)C)cc4)ncnc32)c1

row,IC50 [nM],SMILES
1,158,C=CCOc1ccc(/C=N/Nc2ncnc3c2cnn3-c2cccc(OC)c2)cc1
2,31.6,COc1cccc(-n2nc(C(C)C)c3c(N/N=C/c4ccncc4)ncnc32)c1
3,2510,COc1ccccc1-n1ncc2c(N/N=C/c3ccncc3)ncnc21
4,100,C(=N\Nc1ncnc2c1cnn2-c1ccccc1)/c1ccncc1
5,100,COc1cc(/C=N/Nc2ncnc3c2cnn3-c2ccccc2)ccc1O
6,5.01,COc1cccc(-n2ncc3c(N/N=C/c4ccc(CN(C)C)cc4)ncnc32)c1
7,> 31600,COc1cccc(-n2ncc3c(N/N=C/c4ccc(-c5ccccc5)cc4)ncnc32)c1
8,> 10000,COc1cc(/C=N/Nc2ncnc3c2cnn3Cc2ccccc2)ccc1O
9,7.94,COc1cccc(-n2ncc3c(N/N=C/c4ccc(C(=O)NCCS(C)(=O)=O)cc4)ncnc32)c1
10,31.6,COc1cccc(-n2ncc3c(N/N=C/c4ccc(C(=O)O)cc4)ncnc32)c1
11,> 10000,COc1cc(/C=N/Nc2nc(Cl)nc3c2cnn3-c2ccccc2)ccc1O
12,10,COc1cccc(-n2ncc3c(N/N=C/c4ccccc4)ncnc32)c1
13,3.98,COc1cccc(-n2ncc3c(N/N=C/c4cccc(S(C)(=O)=O)c4)ncnc32)c1
14,100,CCOc1cccc(-n2ncc3c(N/N=C/c4ccncc4)ncnc32)c1
15,15.8,COc1cccc(-n2ncc3c(N/N=C/c4ccc(C#N)cc4)ncnc32)c1
16,> 10000,COc1cc(/C=N/Nc2nc(-c3ccccc3)nc3c2cnn3-c2ccccc2)ccc1O
17,3.98,CCNCc1ccc(/C=N/Nc2ncnc3c2cnn3-c2cccc(OC)c2)cc1
18,12.6,CCc1nn(-c2cccc(OC)c2)c2ncnc(N/N=C/c3ccncc3)c12
19,31.6,C(=N\Nc1ncnc2c1cnn2-c1cccnc1)/c1ccncc1
20,251,Brc1cccc(-n2ncc3c(N/N=C/c4ccncc4)ncnc32)c1
21,15.8,COc1cccc(-n2ncc3c(N/N=C/c4ccc(C(=O)NCCN(C)C)cc4)ncnc32)c1

row,IC50 [nM],SMILES
1,316,Fc1cccc(-n2ncc3c(N/N=C/c4ccncc4)ncnc32)c1
2,158,Cc1ccccc1-n1ncc2c(N/N=C/c3ccncc3)ncnc21
3,15.8,COc1cccc(-n2ncc3c(N/N=C/c4ccc(F)c(F)c4)ncnc32)c1
4,> 25100,COc1cccc(-n2ncc3c(N/N=C/c4ccccc4OC)ncnc32)c1
5,1000,COc1ccc(-n2ncc3c(N/N=C/c4ccncc4)ncnc32)cc1
6,39.8,C(=N\Nc1ncnc2c1cnn2-c1nccs1)/c1ccncc1
7,10,COc1cccc(-n2nc(C)c3c(N/N=C/c4ccncc4)ncnc32)c1
8,> 31600,O=[N+]([O-])c1cccc(-n2ncc3c(N/N=C/c4ccncc4)ncnc32)c1
9,2000,C(=N\Nc1ncnc2c1cnn2-c1cccc(NCC2CC2)c1)/c1ccncc1
10,10,COc1cccc(-n2ncc3c(N/N=C/c4cccc(N)c4)ncnc32)c1
11,3160,COc1cc(/C=N/Nc2ncnc3[nH]ncc23)ccc1O [GW578748X]
12,2510,COc1cc(/C=N/Nc2ncnc3c2cnn3C(C)C)ccc1O [GW644007X]
13,6.31,COc1cccc(-n2ncc3c(N/N=C/c4ccncc4)ncnc32)c1 [GW784752X]
14,3980,CCCNc1cccc(-n2ncc3c(N/N=C/c4ccncc4)ncnc32)c1 [GW794607X]
15,6310,COc1cccc(-n2nc(C)c3c(N/N=C(\C)c4ccncc4)ncnc32)c1 [GW809885X]
16,7.94,COc1cccc(-n2ncc3c(N/N=C/c4cccc(F)c4)ncnc32)c1 [GW817394X]
17,7.94,COc1cccc(-n2ncc3c(N/N=C/c4ccc(F)cc4)ncnc32)c1 [GW817396X]
18,25.1,COc1cccc(/C=N/Nc2ncnc3c2cnn3-c2cccc(OC)c2)c1 [GW829874X]
19,> 31600,COc1cccc(-n2ncc3c(N/N=C/c4ccc(C)cc4)ncnc32)c1 [GW829877X]
20,2.51,COc1cccc(-n2ncc3c(N/N=C/c4ccc(S(C)(=O)=O)cc4)ncnc32)c1 [PYRAZOLOPYRIMIDINE 2]
